Experimental data taken from ChEMBL document CHEMBL4138126, “Synthesis, antiproliferative, anti-tubulin activity, and docking study of new 1,2,4-triazoles as potential combretastatin analogues” (Eur J Med Chem, 2017).

Tests used:
HepG2 [1] = test: Induction of apoptosis in human HepG2 cells assessed as viable cells level at 1.41 uM by Annexin V and propidium iodide staining based flow cytometry; type: functional
HepG2 [2] = test: Induction of cell cycle arrest in human HepG2 cells assessed as accumulation at G2 phase at cytotoxic IC50 by propidium iodide staining based flow cytometry (reference value: 7.2%); type: functional
MDA-MB-468 = test: Growth inhibition of human MDA-MB-468 cells assessed as cell growth at 10 uM after 48 hrs by sulforhodamine B assay; type: functional; details: MDA-MB-468, 48 h, read-out: Activity
Procedure, shortened: (§1)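 NCI 60-cell-line panel screen (nine cancer types). Compounds added at single concentration 10^-5 M, cultures incubated 48 h; growth inhibition percentages reported.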

MDA-MB-435 = test: Growth inhibition of human MDA-MB-435 cells assessed as cell growth at 10 uM after 48 hrs by sulforhodamine B assay; type: functional; details: MDA-MB-435, 48 h, read-out: Activity; procedure, shortened: as §1
SNB-75 = test: Growth inhibition of human SNB75 cells assessed as cell growth at 10 uM after 48 hrs by sulforhodamine B assay; type: functional; details: SNB-75, 48 h, read-out: Activity
Procedure, shortened: (§2)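 NCI 60-cell-line panel from nine tumour types (leukaemia, lung, colon, CNS, melanoma, ovarian, renal, prostate, breast). Each compound was added at one single concentration, and cultures were incubated for 48 h. Results are reported as percent growth inhibition.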

SK-MEL-5 = test: Growth inhibition of human SK-MEL-5 cells assessed as cell growth at 10 uM after 48 hrs by sulforhodamine B assay; type: functional; details: SK-MEL-5, 48 h, read-out: Activity; procedure, shortened: as §1
NCI-H322M = test: Growth inhibition of human NCI-H322M cells assessed as cell growth at 10 uM after 48 hrs by sulforhodamine B assay; type: functional; details: read-out: Activity; procedure, shortened: as §1
SF-539 = test: Growth inhibition of human SF539 cells assessed as cell growth at 10 uM after 48 hrs by sulforhodamine B assay; type: functional; details: SF-539, 48 h, read-out: Activity; procedure, shortened: as §1
UACC-257 = test: Growth inhibition of human UACC257 cells assessed as cell growth at 10 uM after 48 hrs by sulforhodamine B assay; type: functional; details: UACC-257, 48 h, read-out: Activity; procedure, shortened: as §2
MDA-MB-231 = test: Growth inhibition of human MDA-MB-231 cells assessed as cell growth at 10 uM after 48 hrs by sulforhodamine B assay; type: functional; details: MDA-MB-231, 48 h, read-out: Activity; procedure, shortened: as §1
COLO 205 = test: Growth inhibition of human COLO205 cells assessed as cell growth at 10 uM after 48 hrs by sulforhodamine B assay; type: functional; details: COLO 205, 48 h, read-out: Activity; procedure, shortened: as §1
HepG2 [3] = test: Inhibition of beta tubulin polymerisation in human HepG2 cells incubated for 2 hrs using TMB substrate by ELISA relative to untreated control; type: cell-based; parameters: concentration or dose not given beside the values; details: dose or concentration not given here
PC-3 = test: Growth inhibition of human PC3 cells assessed as cell growth at 10 uM after 48 hrs by sulforhodamine B assay; type: functional; details: PC-3, 48 h, read-out: Activity; procedure, shortened: as §1
SN12C = test: Growth inhibition of human SN12C cells assessed as cell growth at 10 uM after 48 hrs by sulforhodamine B assay; type: functional; details: read-out: Activity; procedure, shortened: as §2
OVCAR-5 = test: Growth inhibition of human OVCAR5 cells assessed as cell growth at 10 uM after 48 hrs by sulforhodamine B assay; type: functional; details: OVCAR-5, 48 h, read-out: Activity; procedure, shortened: as §1
OVCAR-3 = test: Growth inhibition of human OVCAR3 cells assessed as cell growth at 10 uM after 48 hrs by sulforhodamine B assay; type: functional; details: OVCAR-3, 48 h, read-out: Activity; procedure, shortened: as §1
Hs-578T = test: Growth inhibition of human Hs 578T cells assessed as cell growth at 10 uM after 48 hrs by sulforhodamine B assay; type: functional; details: read-out: Activity; procedure, shortened: as §1
LOX IMVI = test: Growth inhibition of human LOXIMVI cells assessed as cell growth at 10 uM after 48 hrs by sulforhodamine B assay; type: functional; details: read-out: Activity; procedure, shortened: as §1
IGROV-1 = test: Growth inhibition of human IGROV1 cells assessed as cell growth at 10 uM after 48 hrs by sulforhodamine B assay; type: functional; details: IGROV-1, 48 h, read-out: Activity; procedure, shortened: as §1
HCC 2998 = test: Growth inhibition of human HCC2998 cells assessed as cell growth at 10 uM after 48 hrs by sulforhodamine B assay; type: functional; details: HCC 2998, 48 h, read-out: Activity; procedure, shortened: as §1
SK-MEL-28 = test: Growth inhibition of human SK-MEL-28 cells assessed as cell growth at 10 uM after 48 hrs by sulforhodamine B assay; type: functional; details: SK-MEL-28, 48 h, read-out: Activity; procedure, shortened: as §1
NCI/ADR-RES = test: Growth inhibition of human NCI-ADR-RES cells assessed as cell growth at 10 uM after 48 hrs by sulforhodamine B assay; type: functional; details: read-out: Activity; procedure, shortened: as §1
HOP-62 = test: Growth inhibition of human HOP62 cells assessed as cell growth at 10 uM after 48 hrs by sulforhodamine B assay; type: functional; details: HOP-62, 48 h, read-out: Activity; procedure, shortened: as §1
A498 = test: Growth inhibition of human A498 cells assessed as cell growth at 10 uM after 48 hrs by sulforhodamine B assay; type: functional; details: A498, 48 h, read-out: Activity; procedure, shortened: as §1
KM12 = test: Growth inhibition of human KM12 cells assessed as cell growth at 10 uM after 48 hrs by sulforhodamine B assay; type: functional; details: KM12, 48 h, read-out: Activity; procedure, shortened: as §1
CAKI-1 = test: Growth inhibition of human CAKI-1 cells assessed as cell growth at 10 uM after 48 hrs by sulforhodamine B assay; type: functional; details: CAKI-1, 48 h, read-out: Activity; procedure, shortened: as §1
CCRF-CEM = test: Growth inhibition of human CCRF-CEM cells assessed as cell growth at 10 uM after 48 hrs by sulforhodamine B assay; type: functional; details: read-out: Activity; procedure, shortened: as §1
T47D = test: Growth inhibition of human T47D cells assessed as cell growth at 10 uM after 48 hrs by sulforhodamine B assay; type: functional; details: read-out: Activity; procedure, shortened: as §2
SR = test: Growth inhibition of human SR cells assessed as cell growth at 10 uM after 48 hrs by sulforhodamine B assay; type: functional; details: read-out: Activity; procedure, shortened: as §2
786-0 = test: Growth inhibition of human 786-0 cells assessed as cell growth at 10 uM after 48 hrs by sulforhodamine B assay; type: functional; details: 786-0, 48 h, read-out: Activity; procedure, shortened: as §1
NCI-H226 = test: Growth inhibition of human NCI-H226 cells assessed as cell growth at 10 uM after 48 hrs by sulforhodamine B assay; type: functional; details: NCI-H226, 48 h, read-out: Activity; procedure, shortened: as §1
[4] = Inhibition of beta tubulin polymerisation in human HepG2 cells incubated for 2 hrs using TMB substrate by ELISA; type: cell-based; details: HepG2, 2 h
UACC-62 = test: Growth inhibition of human UACC62 cells assessed as cell growth at 10 uM after 48 hrs by sulforhodamine B assay; type: functional; details: UACC-62, 48 h, read-out: Activity; procedure, shortened: as §2
K562 = test: Growth inhibition of human K562 cells assessed as cell growth at 10 uM after 48 hrs by sulforhodamine B assay; type: functional; details: K562, 48 h, read-out: Activity; procedure, shortened: as §1
HepG2 [5] = test: Induction of apoptosis in human HepG2 cells assessed as necrotic cells level at 1.41 uM by Annexin V and propidium iodide staining based flow cytometry; type: functional

Work on `CCOc1ccc(-n2nc(C(=O)NCc3cc(F)cc(F)c3)nc2-c2cc(OC)c(OC)c(OC)c2)cc1` yielded an Activity (HepG2 [1]) of 62%, an Activity (HepG2 [2]) of 21.6% and a growth at 10 µM (MDA-MB-468) of 73.6%. It also gave a growth at 10 µM (MDA-MB-435) of 67%, a growth at 10 µM (SNB-75) of 43.4% and a growth at 10 µM (SK-MEL-5) of 50.1%. The growth at 10 µM (NCI-H322M) was 61.5%, the growth at 10 µM (SF-539) was 70.7% and the growth at 10 µM (UACC-257) was 50.5%. For the same molecule, the growth at 10 µM (MDA-MB-231) was 43.1%, the growth at 10 µM (COLO 205) was 65% and the inhibition (HepG2 [3]) was 71.8%. The growth at 10 µM (PC-3) was 40.2%, the growth at 10 µM (SN12C) was 67.8% and the growth at 10 µM (OVCAR-5) was 85%. For the same molecule, the growth at 10 µM (OVCAR-3) was 71.2%, the growth at 10 µM (Hs-578T) was 75.7% and the growth at 10 µM (LOX IMVI) was 66.6%. The growth at 10 µM (IGROV-1) was 62.5%, the growth at 10 µM (HCC 2998) was 84% and the growth at 10 µM (SK-MEL-28) was 65.3%. It also gave a growth at 10 µM (NCI/ADR-RES) of 61.7%, a growth at 10 µM (HOP-62) of 75.2% and a growth at 10 µM (A498) of 64.4%. The growth at 10 µM (KM12) was 65.8%, the growth at 10 µM (CAKI-1) was 44.4% and the growth at 10 µM (CCRF-CEM) was 85.6%. It also gave a growth at 10 µM (T47D) of 44.1%, a growth at 10 µM (SR) of 64% and a growth at 10 µM (786-0) of 65.9%. It also gave a growth at 10 µM (NCI-H226) of 65.2%, an IC50 [4] of 1400 nM and a growth at 10 µM (UACC-62) of 57.9%. It also gave a growth at 10 µM (K562) of 62% and an Activity (HepG2 [5]) of 3%.
